Values after ≈ are worked out from the molar mass of the structure shown.
Key:
Assay type in all cases: functional
Staphylococcus aureus [1] = experiment: Antimicrobial activity against Staphylococcus aureus at 75 ug/ml by agar diffusion assay
Summary of the method: (§1)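 Agar diffusion assay in duplicate against the human bacterial pathogens; tetracycline as reference control.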

Fusarium oxysporum = experiment: Antifungal activity against Fusarium oxysporum
Summary of the method: (§2)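 Agar diffusion assay in duplicate against the plant fungal pathogens; read-out as minimum inhibitory concentration (MIC); carbendazim as reference control.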

[2] = system: Radical scavenging activity; experiment: Antioxidant activity assessed as DPPH free radical scavenging activity at 1000 ug by spectrophotometer
Summary of the method: (§3)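 DPPH radical scavenging measured spectrophotometrically by Blois's method at 50, 500 and 1000 µg. Absorbance read at 517 nm. Percent scavenging is the absorbance decrease at 517 nm relative to the absorbance of DPPH solution without test compound. L-ascorbic acid as standard.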

Macrophomina phaseolina = experiment: Antifungal activity against Macrophomina phaseolina; summary of the method: as §2
Bacillus subtilis [3] = experiment: Antimicrobial activity against Bacillus subtilis at 100 ug/ml by agar diffusion assay; summary of the method: as §1
Staphylococcus aureus [4] = experiment: Antimicrobial activity against Staphylococcus aureus at 100 ug/ml by agar diffusion assay; summary of the method: as §1
Pseudomonas aeruginosa [5] = experiment: Antimicrobial activity against Pseudomonas aeruginosa at 100 ug/ml by agar diffusion assay; summary of the method: as §1
Bacillus subtilis [6] = experiment: Antimicrobial activity against Bacillus subtilis at 25 ug/ml by agar diffusion assay; summary of the method: as §1
Klebsiella pneumoniae [7] = experiment: Antimicrobial activity against Klebsiella pneumoniae at 100 ug/ml by agar diffusion assay; summary of the method: as §1
Klebsiella pneumoniae [8] = experiment: Antimicrobial activity against Klebsiella pneumoniae at 75 ug/ml by agar diffusion assay; summary of the method: as §1
Staphylococcus aureus [9] = experiment: Antimicrobial activity against Staphylococcus aureus at 50 ug/ml by agar diffusion assay; summary of the method: as §1
Pseudomonas aeruginosa [10] = experiment: Antimicrobial activity against Pseudomonas aeruginosa at 50 ug/ml by agar diffusion assay; summary of the method: as §1
[11] = system: Radical scavenging activity; experiment: Antioxidant activity assessed as DPPH free radical scavenging activity at 500 ug by spectrophotometer; summary of the method: as §3
[12] = system: Radical scavenging activity; experiment: Antioxidant activity assessed as DPPH free radical scavenging activity at 50 ug by spectrophotometer; summary of the method: as §3
Staphylococcus aureus [13] = experiment: Antimicrobial activity against Staphylococcus aureus at 25 ug/ml by agar diffusion assay; summary of the method: as §1
Bacillus subtilis [14] = experiment: Antimicrobial activity against Bacillus subtilis at 75 ug/ml by agar diffusion assay; summary of the method: as §1
Pseudomonas aeruginosa [15] = experiment: Antimicrobial activity against Pseudomonas aeruginosa at 75 ug/ml by agar diffusion assay; summary of the method: as §1
Bacillus subtilis [16] = experiment: Antimicrobial activity against Bacillus subtilis at 50 ug/ml by agar diffusion assay; summary of the method: as §1
Klebsiella pneumoniae [17] = experiment: Antimicrobial activity against Klebsiella pneumoniae at 25 ug/ml by agar diffusion assay; summary of the method: as §1
Pseudomonas aeruginosa [18] = experiment: Antimicrobial activity against Pseudomonas aeruginosa at 25 ug/ml by agar diffusion assay; summary of the method: as §1
Klebsiella pneumoniae [19] = experiment: Antimicrobial activity against Klebsiella pneumoniae at 50 ug/ml by agar diffusion assay; summary of the method: as §1

| Compound | inhibition zone (IZ) (Staphylococcus aureus [1]) | MIC (Fusarium oxysporum) | Activity [2] | MIC (Macrophomina phaseolina) | inhibition zone (IZ) (Bacillus subtilis [3]) | inhibition zone (IZ) (Staphylococcus aureus [4]) | inhibition zone (IZ) (Pseudomonas aeruginosa [5]) | inhibition zone (IZ) (Bacillus subtilis [6]) | inhibition zone (IZ) (Klebsiella pneumoniae [7]) | inhibition zone (IZ) (Klebsiella pneumoniae [8]) | inhibition zone (IZ) (Staphylococcus aureus [9]) | inhibition zone (IZ) (Pseudomonas aeruginosa [10]) | Activity [11] | Activity [12] | inhibition zone (IZ) (Bacillus subtilis [14]) | inhibition zone (IZ) (Pseudomonas aeruginosa [15]) | inhibition zone (IZ) (Bacillus subtilis [16]) | inhibition zone (IZ) (Klebsiella pneumoniae [17]) | inhibition zone (IZ) (Pseudomonas aeruginosa [18]) | inhibition zone (IZ) (Klebsiella pneumoniae [19]) | other results |
| --- | --- | --- | --- | --- | --- | --- | --- | --- | --- | --- | --- | --- | --- | --- | --- | --- | --- | --- | --- | --- | --- |
| COC(=O)[C@]12Cc3c([nH]c4ccccc34)[C@@H](c3ccc(C)cc3)N1[C@@H]1c3c(ccc4ccccc34)OC[C@@H]1C2 | 17 mm | 85 mg/L (≈ 165 µM) | 87% | 30 mg/L (≈ 58.3 µM) | 20 mm | 19 mm | 20 mm | 9 mm | 21 mm | 17 mm | 12 mm | 14 mm | 53% | 26% | 16 mm | 17 mm | 14 mm | 9 mm | 8 mm | 12 mm | inhibition zone (IZ) (Staphylococcus aureus [13]): 9 mm |
| COC(=O)[C@]12Cc3c([nH]c4ccccc34)[C@@H](c3ccccc3)N1[C@@H]1c3ccccc3OC[C@@H]1C2 | 18 mm | 30 mg/L (≈ 66.6 µM) | 70% | 40 mg/L (≈ 88.8 µM) | 25 mm | 25 mm | 24 mm | 9 mm | 26 mm | 19 mm | 11 mm | 12 mm | 53% | 28% | 20 mm | 20 mm | 11 mm | 9 mm | 9 mm | 11 mm | inhibition zone (IZ) (Staphylococcus aureus [13]): 9 mm |
| COC(=O)[C@]12Cc3c([nH]c4ccccc34)[C@@H](c3ccccc3)N1[C@@H]1c3c(ccc4ccccc34)OC[C@@H]1C2 | 18 mm | 30 mg/L (≈ 59.9 µM) | 69% | 85 mg/L (≈ 170 µM) | 24 mm | 26 mm | 25 mm | 9 mm | 24 mm | 17 mm | 13 mm | 13 mm | 33% | 17% | 20 mm | 18 mm | 12 mm | 10 mm | 9 mm | 12 mm | inhibition zone (IZ) (Staphylococcus aureus [13]): 9 mm |
| COC(=O)Nc1nc2ccccc2[nH]1 [CARBENDAZIM] |  | 20 mg/L (≈ 105 µM) |  | 15 mg/L (≈ 78.5 µM) |  |  |  |  |  |  |  |  |  |  |  |  |  |  |  |  |  |
| O=C1O[C@H]([C@@H](O)CO)C(O)=C1O |  |  | 99% |  |  |  |  |  |  |  |  |  | 97% | 95% |  |  |  |  |  |  |  |
| COC(=O)[C@]12Cc3c([nH]c4ccccc34)[C@@H](c3ccc(OC)cc3)N1[C@@H]1c3ccccc3OC[C@@H]1C2 | 16 mm | 35 mg/L (≈ 72.8 µM) | 68% | 50 mg/L (≈ 104 µM) | 19 mm | 18 mm | 20 mm | 8 mm | 20 mm | 19 mm | 12 mm | 11 mm | 50% | 28% | 18 mm | 15 mm | 11 mm | 8 mm | 7 mm | 11 mm |  |
| CN(C)[C@@H]1C(O)=C(C(N)=O)C(=O)[C@@]2(O)C(O)=C3C(=O)c4c(O)cccc4[C@@](C)(O)[C@H]3C[C@@H]12 [TETRACYCLINE] | 29 mm |  |  |  | > 40 mm | > 40 mm | > 40 mm | 15 mm | > 40 mm | 28 mm | 24 mm | 26 mm |  |  | 29 mm | 28 mm | 24 mm | 18 mm | 20 mm | 22 mm | inhibition zone (IZ) (Staphylococcus aureus [13]): 22 mm |

Reference: ChEMBL document CHEMBL1944603, “An efficient synthesis of highly functionalized novel chromeno[4,3-b]pyrroles and indolizino[6,7-b]indoles as potent antimicrobial and antioxidant agents” (2012)
